≈ marks a conversion by molar mass, not a printed value. Calls of active or inactive are those of the source. The rule behind the calls is not given here.
What was measured:
[1] = Inhibition of Wnt signaling (unknown origin) expressed in mouse L Wnt3A cells co-cultured with HEK293 cells after 48 hrs by Super-top flash reporter gene assay; format: cell-based; details: Homo sapiens, HEK293, 48 h
Procedure, shortened: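 Mouse L Wnt3A cells and HEK293 Super-Top Flash TCF-luciferase stable cells mixed 1:1, 12,000 cells/well, grown 24 h, then compound in DMSO diluted in DMEM added. After 48 h at 37°C, Bright-Glo luminescence read; IC50 from signal inhibition, geometric mean of at least two runs ± SEM; LGK974 standard in each run.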

[2] = Cytotoxicity against mouse NIH/3T3 cells by GRE-Luciferase reporter gene assay; format: cell-based; details: nih3t3
Procedure, shortened: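 NIH3T3 cells carrying GRE-luciferase reporter stimulated with 10 nM SAG as Hh pathway agonist, used as counter-screen for nonspecific cytotoxicity.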

[3] = target: T1, Protein-serine O-palmitoleoyltransferase porcupine (Homo sapiens) (UniProt Q9H237); assay: Inhibition of porcupine (unknown origin) in HEK293T cells transfected with pLibin-WNT3A plasmid assessed as reduction in Wnt3A secretion into cell culture medium at 0.1 uM after 48 hrs by Western blot technique; format: cell-based; details: HEK-293T
T1 sequence (whole entry): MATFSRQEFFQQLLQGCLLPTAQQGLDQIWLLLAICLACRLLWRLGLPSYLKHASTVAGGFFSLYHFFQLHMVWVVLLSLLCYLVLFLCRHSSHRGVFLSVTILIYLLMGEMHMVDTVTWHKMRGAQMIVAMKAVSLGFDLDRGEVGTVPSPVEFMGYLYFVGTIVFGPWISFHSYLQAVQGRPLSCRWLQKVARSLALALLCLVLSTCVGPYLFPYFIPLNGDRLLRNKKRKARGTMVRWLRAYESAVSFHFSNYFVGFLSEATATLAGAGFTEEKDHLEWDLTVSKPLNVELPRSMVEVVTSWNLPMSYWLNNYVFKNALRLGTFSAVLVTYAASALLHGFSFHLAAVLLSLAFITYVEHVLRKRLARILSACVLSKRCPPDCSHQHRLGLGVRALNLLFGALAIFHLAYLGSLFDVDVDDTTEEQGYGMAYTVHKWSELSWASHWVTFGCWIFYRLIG
Procedure, shortened: (§1)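 HEK293T cells in 6-well plates at 60% confluence, transfected with 1 µg pLibin-WNT3A plasmid or vehicle and treated at the same time with 0.1 µM compound. After 48 h, culture supernatant and cell lysate (40-50 µg protein) separated by SDS-PAGE, blotted to PVDF and probed for Wnt3A.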

[4] = Effect on Wnt3A level in HEK293T cells transfected with pLibin-WNT3A plasmid at 0.1 uM after 48 hrs by Western blot technique; format: cell-based; details: human, hek-293t; procedure, shortened: as §1
[5] = Chemical stability in simulated gastric fluid assessed as compound remaining at 200 uM at 40 degC after 24 hrs by HPLC technique; format: physicochemical; details: read-out: Stability
Procedure, shortened: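 Compound at 200 µM in simulated gastric fluid (3.8 mL conc. HCl diluted to 1000 mL water), held at 40°C for 24 h; percent remaining reported.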

[6] = Stability in rat plasma assessed as compound remaining at 1 uM after 8 hrs by LC-MS/MS analysis; format: ADME, cell-free; details: read-out: Stability
Procedure, shortened: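 Compound at 1 µM incubated in blank rat plasma for 8 h, deproteinized with acetonitrile plus internal standard, centrifuged, supernatant measured by LC-MS/MS; percent remaining.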

[7] = Intrinsic clearance in human liver microsomes at 1 uM preincubated for 10 mins followed by NADPH addition measured for 30 to 60 mins by LC-MS/MS analysis; format: ADME; details: read-out: CLH
Procedure, shortened: (§2)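 Liver microsomes (mouse or human, 0.2 mg/mL) with 1 µM substrate in 100 mM phosphate pH 7.4, preincubated 10 min, then started with 1 mM NADPH. Sampled at 0, 30, 60 min, quenched in cold acetonitrile with internal standard, LC-MS/MS. t1/2 from ln % remaining slope; scaled with 20 mg protein/g liver, liver 87.5 (mouse) or 25.7 (human) g/kg.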

[8] = Intrinsic clearance in mouse liver microsomes at 1 uM preincubated for 10 mins followed by NADPH addition measured for 30 to 60 mins by LC-MS/MS analysis; format: ADME; details: read-out: CLH; procedure, shortened: as §2
[9] = Half life in human liver microsomes at 1 uM preincubated for 10 mins followed by NADPH addition measured for 30 to 60 mins by LC-MS/MS analysis; format: ADME; procedure, shortened: as §2
[10] = Half life in mouse liver microsomes at 1 uM preincubated for 10 mins followed by NADPH addition measured for 30 to 60 mins by LC-MS/MS analysis; format: ADME; procedure, shortened: as §2
[11] = Thermodynamic solubility of the compound in FaSSIF at 4 mg/ml at pH 6.5 after overnight incubation by LC-MS/MS analysis; format: physicochemical; details: read-out: Therm_solubility
Procedure, shortened: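 4 mg/mL suspension in FaSSIF (pH 6.5) shaken 1 h, then equilibrated overnight at room temperature; supernatant after centrifugation quantified by LC-MS/MS.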

Rattus norvegicus = assay: AUC (0 to 24 hrs) in Sprague-Dawley rat plasma at 2 mg/kg, iv by LC-MS/MS analysis; format: ADME, organism-based; parameters: dose 2 mg/kg, time < 24 hr, route intravenous; details: in vivo
Procedure, shortened: (§3)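 Male Sprague-Dawley rats (200-250 g), fasted 12 h before dosing, food returned ~4 h post-dose. Solution at 1 mg/mL in NMP/Tween80/PEG400/water (10/1/50/39) given by tail vein at 2 mL/kg or oral gavage at 10 mL/kg. Plasma from timed blood samples precipitated with cold acetonitrile plus internal standard, measured by LC-MS/MS; noncompartmental PK parameters.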

[12] = Volume of distribution at steady state in Sprague-Dawley rat at 2 mg/kg, iv by LC-MS/MS analysis; format: ADME, organism-based; details: in vivo, read-out: Vdss; procedure, shortened: as §3
[13] = Cmax in Sprague-Dawley rat plasma at 2 mg/kg, iv by LC-MS/MS analysis; format: ADME, organism-based; parameters: dose 2 mg/kg, route intravenous; procedure, shortened: as §3
[14] = Half life in Sprague-Dawley rat at 2 mg/kg, iv by LC-MS/MS analysis; format: ADME, organism-based; details: in vivo; procedure, shortened: as §3
[15] = AUC (0 to 24 hrs) in Sprague-Dawley rat plasma at 10 mg/kg, po by LC-MS/MS analysis; format: ADME, organism-based; parameters: dose 10 mg/kg, time < 24 hr, route oral; procedure, shortened: as §3
[16] = Cmax in Sprague-Dawley rat plasma at 10 mg/kg, po by LC-MS/MS analysis; format: ADME, organism-based; parameters: dose 10 mg/kg, route oral; procedure, shortened: as §3
[17] = Tmax in Sprague-Dawley rat plasma at 10 mg/kg, po by LC-MS/MS analysis; format: ADME, organism-based; procedure, shortened: as §3
[18] = Half life in Sprague-Dawley rat at 10 mg/kg, po by LC-MS/MS analysis; format: ADME, organism-based; details: in vivo; procedure, shortened: as §3
[19] = Oral bioavailability in Sprague-Dawley rat at 10 mg/kg by LC-MS/MS analysis; format: ADME, organism-based; details: in vivo; procedure, shortened: as §3
Wnt3A = assay: Potency index, ratio of LGK974 IC50 to compound IC50 for Wnt signaling (unknown origin) expressed in mouse L Wnt3A cells co-cultured with HEK293; format: cell-based; details: Homo sapiens

Structure (SMILES)	IC50 [1] [nM]	Activity [2]	also measured
Cc1cc(-c2ccc(CC(=O)Nc3ccc4c(c3)C(F)(F)c3ccccc3-4)cc2)ccn1	3.5	Non-toxic	–
Cc1cc(-c2ccc(CC(=O)Nc3ccc4c(c3)oc3ccccc34)cc2)ccn1	9	Non-toxic	–
Cc1cc(-c2ncc(CC(=O)Nc3ccc4c(c3)[nH]c3ccccc34)cc2C)ccn1	2.6	Non-toxic	–
Cc1cc(-c2ncc(CC(=O)Nc3ccc4c(c3)oc3ccccc34)cc2C)ccn1	13	Non-toxic	–
Cc1cc(-c2ncc(CC(=O)Nc3ccc4c5ccccc5n(C)c4c3)cc2C)ccn1	49	Non-toxic	–
O=C(Cc1ccc2c(c1)C(=O)c1ccccc1-2)Nc1ccc(-c2cnccn2)cn1	> 1000	Non-toxic	–
Cc1cc(-c2ncc(CC(=O)Nc3ccc(-c4cnccn4)cn3)cc2C)ccn1 [WNT-974]	0.9	–	inhibition [3]: Active; Activity [4]: Non-toxic
O=C(Cc1ccc2c(c1)Cc1ccccc1-2)Nc1ccc(-c2cnccn2)cn1	454	Non-toxic	–
Cc1cc(-c2ncc(CC(=O)Nc3ccc4c(c3)C(F)(F)c3ccccc3-4)cc2C)ccn1	2.7	Non-toxic	–
O=C(Cc1ccc2c(c1)C(=O)c1ccccc1-2)Nc1ccc(-c2cccnc2)cc1	> 1000	Non-toxic	–
Cc1cc(-c2ncc(CC(=O)Nc3ccc4c(c3)Cc3ccccc3-4)cc2C)ccn1	2.5	Non-toxic	–
Cc1cc(-c2ccc(CC(=O)Nc3ccc4c(c3)[nH]c3ccccc34)cc2)ccn1	2.3	Non-toxic	inhibition [3]: Active; Activity [4]: Non-toxic; remaining at 24 h, 200 µM [5]: 100%; remaining at 8 h, 1 µM [6]: 100%; CLint scaled at 1 µM [7]: 41 mL/min/kg; CLint scaled at 1 µM [8]: 67 mL/min/kg; half-life at 1 µM [9]: 43 min; half-life at 1 µM [10]: 91 min; solubility thermodynamic [11]: 2 µg/mL (≈ 5.11 µM); AUC (Rattus norvegicus): 7442 ng·h/mL; Vd [12]: 2.7 L/kg; Cmax [13]: 1950 ng/mL; half-life [14]: 150 min; AUC(0-t) at 24 h [15]: 11300 ng·h/mL; Cmax [16]: 2880 ng/mL; Tmax [17]: 1 h; half-life [18]: 186 min; bioavailability [19]: 30%
Cc1cc(-c2ccc(CC(=O)Nc3ccc4c5ccccc5n(C)c4c3)cc2)ccn1	191	Non-toxic	–
Cc1cc(-c2ncc(CC(=O)Nc3ccc4c(c3)C(=O)c3ccccc3-4)cc2C)ccn1	2.8	Non-toxic	–
O=C(Cc1ccc2c(c1)oc1ccccc12)Nc1ccc(-c2cccnc2)cc1	544	Non-toxic	–
Cc1cc(-c2ccc(CC(=O)Nc3ccc4c(c3)Cc3ccccc3-4)cc2)ccn1	1.4	Non-toxic	–
Cc1cc(-c2ccc(CC(=O)Nc3ccc4c(c3)C(=O)c3ccccc3-4)cc2)ccn1	0.45	Non-toxic	Ratio IC50 (Wnt3A): 2; inhibition [3]: Active; Activity [4]: Non-toxic; remaining at 24 h, 200 µM [5]: 99%; remaining at 8 h, 1 µM [6]: 100%; CLint scaled at 1 µM [7]: 149 mL/min/kg; CLint scaled at 1 µM [8]: 508 mL/min/kg; half-life at 1 µM [9]: 12 min; half-life at 1 µM [10]: 12 min; solubility thermodynamic [11]: < 1 µg/mL
O=C(Cc1ccc2c(c1)Cc1ccccc1-2)Nc1ccc(-c2cccnc2)cc1	231	Non-toxic	–
O=C(Cc1ccc2c(c1)oc1ccccc12)Nc1ccc(-c2cnccn2)cn1	136	Non-toxic	–

From ChEMBL document CHEMBL3758157, “Design, synthesis, and evaluation of potent Wnt signaling inhibitors featuring a fused 3-ring system” (Eur J Med Chem, 2016)
